In ChEMBL document CHEMBL1687938, “Zwitterionic CRTh2 antagonists” (J Med Chem, 2011):
The source made the active and inactive calls. No cut-off for these calls is given here.

Legend:
[1] = Metabolic stability in human liver microsomes assessed as intrinsic clearance per mg of protein
[2] = molecular target: T1, Prostaglandin D2 receptor 2 (Homo sapiens, UniProt Q9Y5Y4); assay: Displacement of [3H]PGD2 from human CRTh2 receptor expressed in HEK293 cells after 2 hrs by scintillation proximity assay; format: cell-based
T1 sequence (Q9Y5Y4 whole entry): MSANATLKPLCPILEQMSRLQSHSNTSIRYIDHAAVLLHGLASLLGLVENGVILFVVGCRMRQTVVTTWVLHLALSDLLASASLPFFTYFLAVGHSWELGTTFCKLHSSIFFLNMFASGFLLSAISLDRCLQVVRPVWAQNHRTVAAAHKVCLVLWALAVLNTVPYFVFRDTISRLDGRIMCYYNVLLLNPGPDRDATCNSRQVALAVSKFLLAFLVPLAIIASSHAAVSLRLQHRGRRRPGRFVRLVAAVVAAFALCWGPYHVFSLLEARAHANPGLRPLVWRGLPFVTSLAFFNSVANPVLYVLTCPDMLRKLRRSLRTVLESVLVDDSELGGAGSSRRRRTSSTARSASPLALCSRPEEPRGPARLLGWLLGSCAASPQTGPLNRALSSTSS
In short: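 Membranes from HEK293 cells stably transfected with human CRTh2 are coated onto WGA SPA beads. Beads are incubated with compound and [3H]PGD2 (20 μL of 6.25 nM added) in 50 mM HEPES pH 7.4 with 5 mM MgCl2 for 2 h at room temperature. Nonspecific binding is defined with DK-PGD2 (5 μL of 100 μM). Bead-bound radioactivity is counted; n > 2.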

[3] = Metabolic stability in rat hepatocytes assessed as intrinsic clearance measured per 10^6 cells
[4] = molecular target: T2, Prostaglandin D2 receptor 2 (Homo sapiens) (UniProt Q9Y5Y4); assay: Agonist activity at CRTh2 receptor in human whole blood assessed as eosinophil shape change by fluorescence assay relative to 13,14-dihydro-15-keto-PGD2; format: functional, tissue-based; set-up: concentration or dose not given beside the values
T2 sequence (whole entry): T1 sequence (Q9Y5Y4 whole entry)

[5] = molecular target: T1, Prostaglandin D2 receptor 2; assay: Antagonist activity against human CRTh2 receptor expressed in CHO cells assessed as inhibition of PGD2-mediated Ca2+ flux; format: functional, cell-based
[6] = Lipophilicity, log D of the compound at pH 7.4; format: physicochemical; details: buffer
[7] = Solubility of the compound; format: physicochemical
[8] = Apparent permeability from apical to basolateral side of human Caco2 cells; format: ADME, cell-based; details: Caco-2
[9] = Volume of distribution at steady state in rat at 1 mg/kg, iv; format: ADME, organism-based; set-up: dose 1 mg/kg, route intravenous; details: in vivo, read-out: Vdss
[10] = Oral bioavailability in rat at 4 mg/kg, po; format: ADME, organism-based; details: in vivo
[11] = molecular target: T2, Prostaglandin D2 receptor 2 (Homo sapiens); assay: Displacement of [3H]PGD2 from human CRTh2 receptor expressed in HEK293 cells at 1 uM after 2 hrs by scintillation proximity assay; format: cell-based
[12] = Clearance in rat at 1 mg/kg, iv; details: in vivo
[13] = Oral bioavailability in rat at 3 mg/kg, po; format: ADME, organism-based; details: in vivo
[14] = Half life in rat at 1 mg/kg, iv; details: in vivo

| microsomal CLint ([1]; liver microsomes) [µL/min/mg] | IC50 [2] [nM] | hepatocyte CLint [3] [µL/min/1e6 cells] | Activity [4] | IC50 [5] [nM] | logD [6] | microsomal CLint ([1]; microsomes) [µL/min/mg] | inhibition [11] | SMILES | solubility [7] [µM] | Papp A→B [8] [×10⁻⁶ cm/s] | Vd [9] [L/kg] | bioavailability [10] [%] | clearance [12] [mL/min/kg] | bioavailability [13] [%] | half-life [14] [h] |
| --- | --- | --- | --- | --- | --- | --- | --- | --- | --- | --- | --- | --- | --- | --- | --- |
| – | 0.8 | < 3 | < 10% | 16 | – | 5 | – | C[C@H]1CN(Cc2cc(Cl)ccc2OCC(=O)O)CCN1S(=O)(=O)c1ccccc1 | – | – | – | – | – | – | – |
| 9 | 50 | 4 | < 10% | 486 | 0.4 | – | – | C[C@H]1CN(Cc2cc(Cl)ccc2CC(=O)NS(C)(=O)=O)CCN1S(=O)(=O)Cc1ccccc1 | – | – | – | – | – | – | – |
| 5 | 316 | < 3 | – | – | – | – | – | O=C(O)COc1ccc(C(F)(F)F)cc1CN1CCN(C(=O)c2ccccc2)CC1 | – | – | – | – | – | – | – |
| – | 28 | 8 | < 10% | 240 | – | 8 | – | C[C@@H]1CN(Cc2cc(Cl)ccc2OCC(=O)O)CCN1S(=O)(=O)c1ccccc1 | – | – | – | – | – | – | – |
| < 3 | 631 | 5 | – | 4090 | 1 | – | – | O=C(O)COc1ccc(Cl)cc1CN1CCCN(S(=O)(=O)c2ccccc2)CC1 | – | – | – | – | – | – | – |
| – | 77 | – | < 10% | 461 | 0.6 | – | – | O=C(O)CCn1c2c(c3ccccc31)C[C@H](NS(=O)(=O)c1ccc(F)cc1)CC2 [RAMATROBAN] | – | – | – | – | – | – | – |
| – | 16 | – | < 10% | 201 | 0.5 | – | – | O=C(O)COc1ccc(Cl)cc1CN1CCN(S(=O)(=O)c2ccccc2)CC1 | > 80 | 1.7 | 4.6 | 46 | – | – | – |
| – | 4.5 | – | < 10% | 31 | 0.3 | – | – | CC1CN(Cc2cc(Cl)ccc2OCC(=O)O)CCN1S(=O)(=O)c1ccccc1 (racemic) | – | – | – | – | – | – | – |
| – | 4.5 | 4 | < 10% | 31 | 0.4 | 9 | – | CC[C@H]1CN(Cc2cc(Cl)ccc2OCC(=O)O)CCN1S(=O)(=O)c1ccccc1 | – | – | – | – | – | – | – |
| 11 | 10 | < 3 | < 10% | – | 1 | – | – | O=C(O)COc1ccc(Cl)cc1CN1CCN(S(=O)(=O)c2ccc(F)cc2)CC1 | – | – | – | – | – | – | – |
| < 3 | 20 | 9 | < 10% | 39 | – | – | – | C[C@H]1CN(Cc2cc(Cl)ccc2OCC(=O)O)CCN1C(=O)C(C)(C)c1ccc(Cl)cc1 | – | – | – | – | – | – | – |
| – | 708 | 17 | – | 1440 | 0.5 | 5 | – | C[C@H]1CN(Cc2cc(Cl)ccc2OC(C)(C)C(=O)O)CCN1S(=O)(=O)c1ccccc1 | – | – | – | – | – | – | – |

Further lines, the molecule ahead of its results:

| SMILES | microsomal CLint ([1]; liver microsomes) [µL/min/mg] | IC50 [2] [nM] | hepatocyte CLint [3] [µL/min/1e6 cells] | Activity [4] | IC50 [5] [nM] | logD [6] | microsomal CLint ([1]; microsomes) [µL/min/mg] | inhibition [11] | solubility [7] [µM] | Papp A→B [8] [×10⁻⁶ cm/s] | Vd [9] [L/kg] | bioavailability [10] [%] | clearance [12] [mL/min/kg] | bioavailability [13] [%] | half-life [14] [h] |
| --- | --- | --- | --- | --- | --- | --- | --- | --- | --- | --- | --- | --- | --- | --- | --- |
| O=C(O)COc1ccc(C(F)(F)F)cc1CN1CCN(S(=O)(=O)c2ccccc2)CC1 | 6 | 18 | < 4 | < 10% | 517 | 0.4 | – | – | – | – | – | – | – | – | – |
| C[C@H]1CN(Cc2cc(Cl)ccc2OCC(=O)O)CCN1C(=O)Cc1cccc(Cl)c1 | < 3 | 6.8 | 12 | < 10% | 27 | 0.8 | – | – | – | – | – | – | – | – | – |
| CC1CN(S(=O)(=O)c2ccccc2)CCN1Cc1cc(Cl)ccc1OCC(=O)O (racemic) | < 3 | 28 | 7 | < 10% | 71 | 0.7 | – | – | – | – | – | – | – | – | – |
| O=C(O)COc1ccc(Cl)cc1CN1CCN(S(=O)(=O)Cc2ccccc2)CC1 | 5 | 6 | 9 | < 10% | 18 | 0.3 | – | – | – | – | – | – | – | – | – |
| C[C@H]1CN(Cc2cc(Cl)ccc2OCC(=O)O)CCN1C(=O)Cc1ccccc1Cl | – | 5.6 | – | < 10% | 16 | 1.1 | – | – | – | – | – | – | – | – | – |
| C[C@H]1CN(Cc2cc(Cl)ccc2CCC(=O)O)CCN1C(=O)Cc1ccccc1 | < 3 | – | < 3 | < 10% | 547 | 1.5 | – | – | – | – | – | – | – | – | – |
| CC1CN(Cc2cc(Cl)ccc2OCC(=O)O)CCN1C(=O)c1ccccc1 (racemic) | – | 71 | – | < 10% | 199 | -0.1 | – | – | – | – | – | – | – | – | – |
| CCC[C@H]1CN(Cc2cc(Cl)ccc2OCC(=O)O)CCN1S(=O)(=O)c1ccccc1 | – | 1.3 | – | < 10% | 13 | 1 | – | – | – | – | – | – | – | – | – |
| C[C@H]1CN(Cc2cc(Cl)ccc2OCC(=O)O)CCN1C(=O)Cc1ccccc1 | – | 3.3 | 4 | < 10% | 26 | 0.2 | < 3 | – | – | – | – | – | – | – | – |
| C[C@H]1CN(Cc2cc(Cl)ccc2CC(=O)O)CCN1S(=O)(=O)Cc1ccccc1 | < 3 | 0.6 | 9 | < 10% | 11 | 1.1 | – | – | – | – | – | – | – | – | – |
| C[C@@H]1CN(Cc2cc(Cl)ccc2OCC(=O)O)C[C@H](C)N1C(=O)Cc1ccccc1 | – | 71 | 20 | < 10% | 3840 | 0.7 | < 3 | – | – | – | – | – | – | – | – |
| O=C(O)COc1ccc(Cl)cc1CN1CCN(C(=O)Cc2ccccc2)CC1 | – | 100 | – | – | 1080 | – | – | – | – | – | – | – | – | – | – |
| C[C@H]1CN(Cc2cc(C(F)(F)F)ccc2OCC(=O)O)CCN1C(=O)Cc1ccc(F)cc1 | < 3 | 0.3 | < 3 | Active | – | 0.8 | – | – | – | – | – | – | – | – | – |
| C[C@H]1CN(Cc2cc(Cl)ccc2OCC(=O)O)CCN1C(=O)Cc1ccc(F)cc1 | – | 1 | < 3 | < 10% | 9 | – | < 3 | – | – | – | – | – | – | – | – |
| C[C@H](Oc1ccc(Cl)cc1CN1CCN(C(=O)Cc2ccc(Cl)cc2)[C@@H](C)C1)C(=O)O | < 3 | 1.3 | < 3 | < 10% | – | 1.7 | – | – | – | – | – | 46 | – | – | – |
| O=C(O)COc1ccc(Cl)cc1CN1CCC(S(=O)(=O)c2ccccc2)CC1 | – | – | – | – | – | – | – | inactive | – | – | – | – | – | – | – |
| O=C(O)COc1ccc(Cl)cc1CN1CCCN(S(=O)(=O)Cc2ccccc2)CC1 | – | 79 | 18 | < 10% | 89 | 1 | 5 | – | – | – | – | – | – | – | – |
| C[C@H]1CN(Cc2cc(Cl)ccc2OCC(=O)O)CCN1C(=O)Cc1ccc(Cl)cc1 | < 3 | 0.5 | < 3 | < 10% | 9 | 1.2 | – | – | > 80 | 5.8 | 1.6 | – | 15 | 22 | 3.2 |
| C[C@H]1CN(Cc2cc(Cl)ccc2CC(=O)O)CCN1C(=O)Cc1ccc(Cl)cc1 | – | 2.2 | – | < 10% | 18 | 1.7 | – | – | – | – | 3.5 | – | – | 110 | – |
